Among the data in ChEMBL document CHEMBL1121761, “Antihypertensive pyrrolo[1,2-c]quinazolines and pyrrolo[1,2-c]quinazolinones” (1981) are Delta blood pressure values, retold here.

Format in all cases: functional, Artery
For test [1], the system named is Rattus norvegicus. As to the kind of experiment: Change in systolic blood pressure after 12.5 mg/kg oral administration in spontaneous hypertensive rats after 2 hr. The procedure, abridged:
(§1)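 Reference agents were given orally to male SHR, four per dose, as a suspension in PEG 200/PEG 400/EtOH/pH 7.50 phosphate buffer vehicle at 0.5 mL/100 g. Systolic pressure was measured by tail cuff before dosing and at 2, 4 and 24 h after each dose. Predose and postdose levels were compared by paired Student's t test.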

The test system of test [2] is Rattus norvegicus. As to the kind of experiment: Change in systolic blood pressure after 12.5 mg/kg oral administration in spontaneous hypertensive rats after 24 hr. Summed up:
as §1

Test [3] concerns Rattus norvegicus. As to the kind of experiment: Change in systolic blood pressure after 25 mg/kg oral administration in spontaneous hypertensive rats after 2 hr. The procedure, abridged:
as §1

Test [4] has as its system Rattus norvegicus. As to the kind of experiment: Change in systolic blood pressure after 25 mg/kg oral administration in spontaneous hypertensive rats after 24 hr. The procedure, abridged: as §1
In test [5] the test system is Rattus norvegicus. As to the kind of experiment: Change in systolic blood pressure after 25 mg/kg oral administration in spontaneous hypertensive rats after 4 hr. The procedure, abridged:
as §1

Test [6] has as its system Rattus norvegicus. As to the kind of experiment: Change in systolic blood pressure after 12.5 mg/kg oral administration in spontaneous hypertensive rats after 4 hr. Summed up: as §1
Test [7] has as its system Rattus norvegicus. As to the kind of experiment: Change in systolic blood pressure after 50 mg/kg oral administration in spontaneous hypertensive rats after 24 hr. Summed up:
(§2)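 Male spontaneously hypertensive rats, four per dose, received oral doses suspended in 30% PEG 200, 10% PEG 400, 10% EtOH and 50% pH 7.50 phosphate buffer at 0.5 mL/100 g. A first dose of 100 mg/kg was followed by a second dose of 50 mg/kg. Tail-cuff systolic pressure was read before dosing and 2, 4 and 24 h after each dose. Postdose readings were compared with predose readings by paired Student's t test.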

The subject of test [8] is Rattus norvegicus. As to the kind of experiment: Change in systolic blood pressure after 50 mg/kg oral administration in spontaneous hypertensive rats after 4 hr. The procedure, abridged: as §2
Test [9] relates to Rattus norvegicus. As to the kind of experiment: Change in systolic blood pressure after 100 mg/kg oral administration in spontaneous hypertensive rats after 4 hr. The procedure, abridged:
as §2

The test system of test [10] is Rattus norvegicus. As to the kind of experiment: Change in systolic blood pressure after 100 mg/kg oral administration in spontaneous hypertensive rats after 24 hr. Summed up: as §2
For test [11], the system named is Rattus norvegicus. As to the kind of experiment: Change in systolic blood pressure after 50 mg/kg oral administration in spontaneous hypertensive rats after 2 hr. The procedure, abridged: as §2
The test system of test [12] is Rattus norvegicus. As to the kind of experiment: Change in systolic blood pressure after 100 mg/kg oral administration in spontaneous hypertensive rats after 2 hr. Summed up: as §2
The subject of test [13] is Rattus norvegicus. As to the kind of experiment: Change in systolic blood pressure after 33 mg/kg oral administration in spontaneous hypertensive rats after 2 hr. The procedure, abridged:
as §1

For test [14], the system named is Rattus norvegicus. As to the kind of experiment: Change in systolic blood pressure after 33 mg/kg oral administration in spontaneous hypertensive rats after 4 hr. The procedure, abridged:
as §1

For test [15], the system named is Rattus norvegicus. As to the kind of experiment: Change in systolic blood pressure after 33 mg/kg oral administration in spontaneous hypertensive rats after 24 hr. The procedure, abridged: as §1

Take `COc1cc2nc(N3CCN(C(=O)c4ccco4)CC3)nc(N)c2cc1OC` [PRAZOSIN]: the Delta blood pressure with Rattus norvegicus [1] is 40; in the test on Rattus norvegicus [2] it was 13.7; in the test on Rattus norvegicus [3], 56.2; with Rattus norvegicus [4], 41.2; with Rattus norvegicus [5], 76.2; in the test on Rattus norvegicus [6] it was 48.2.

As for `CC#Cc1c(C)cc2c3ccccc3nc(O)n12.Cl`, the Delta blood pressure in the test on Rattus norvegicus [7] was found to be 42; in the test on Rattus norvegicus [8], 30; with Rattus norvegicus [9] it was 27; in the test on Rattus norvegicus [10], 20.5.

With `CCOC(=O)c1cc2c3cc(C#N)ccc3ncn2c1`, the Delta blood pressure turned out to be 21.6 in the test on Rattus norvegicus [11]; 6.6 in the test with Rattus norvegicus [7]; 33 in the test with Rattus norvegicus [8]; 20 in the test with Rattus norvegicus [9]; 11.6 in the test on Rattus norvegicus [12]; 20 in the test on Rattus norvegicus [10].

For the compound `CC(C)NCC(O)COc1cccc2ccccc12` (configuration not stated) [PROPRANOLOL], the Delta blood pressure is given as 45 with Rattus norvegicus [9]; 27.5 with Rattus norvegicus [13]; 28.7 in the test with Rattus norvegicus [14]; 18.7 in the test on Rattus norvegicus [12]; 51.2 in the test with Rattus norvegicus [15]; 32.5 with Rattus norvegicus [10].

As to `COc1ccc2c(c1)nc(O)n1cc(C)cc21`, the Delta blood pressure was found to be 28 in the test on Rattus norvegicus [11]; 12 in the test on Rattus norvegicus [7]; 31 in the test on Rattus norvegicus [8]; 9 in the test with Rattus norvegicus [9]; 6 with Rattus norvegicus [12]; 15 in the test with Rattus norvegicus [10].

Regarding `Cc1cc2c3ccccc3nc(O)n2c1`, the Delta blood pressure in the test on Rattus norvegicus [11] is on record as 46; in the test on Rattus norvegicus [7] it was 35; in the test on Rattus norvegicus [9], 39; with Rattus norvegicus [10] it was 11.

On to `CCOC(=O)c1cc2n(c1)CN(C)c1ccccc1-2`, for which the Delta blood pressure with Rattus norvegicus [7] is 6.5; with Rattus norvegicus [8], 26; in the test on Rattus norvegicus [12] it was 29; in the test on Rattus norvegicus [10], 31.

Turning to `CCOC(=O)c1cc2c3ccccc3n(CCC#N)c(=O)n2c1`, the Delta blood pressure with Rattus norvegicus [7] worked out at 59; with Rattus norvegicus [8] it was 19; in the test on Rattus norvegicus [9], 2; in the test with Rattus norvegicus [10] it was 45.

For `CCOC(=O)c1cc2c3cc(Cl)ccc3ncn2c1`, the Delta blood pressure was determined as 13.8 with Rattus norvegicus [11]; 7.5 with Rattus norvegicus [7]; 31.3 in the test on Rattus norvegicus [8]; 16.3 in the test on Rattus norvegicus [9]; 17.5 with Rattus norvegicus [12]; 5 with Rattus norvegicus [10].

Regarding `CCOC(=O)c1cc2n(c1)CN(CCC#N)c1ccccc1-2`, the Delta blood pressure in the test with Rattus norvegicus [11] was 33; in the test on Rattus norvegicus [8] it was 38; in the test with Rattus norvegicus [9], 11.3; with Rattus norvegicus [12] it was 13.8; in the test on Rattus norvegicus [10], 1.2.

On to `CCOC(=O)c1cc2n(c1)CN(C(=O)OCC)c1ccccc1-2`, for which the Delta blood pressure with Rattus norvegicus [11] was determined as 18.7; in the test with Rattus norvegicus [7] it was 23.7; in the test with Rattus norvegicus [8], 42.5; with Rattus norvegicus [9], 11.2; with Rattus norvegicus [12], 6.2; in the test on Rattus norvegicus [10] it was 20.
